Data set [1] addresses T1, A1R (Homo sapiens, UniProt P30542).
T1 sequence (P30542 1-326): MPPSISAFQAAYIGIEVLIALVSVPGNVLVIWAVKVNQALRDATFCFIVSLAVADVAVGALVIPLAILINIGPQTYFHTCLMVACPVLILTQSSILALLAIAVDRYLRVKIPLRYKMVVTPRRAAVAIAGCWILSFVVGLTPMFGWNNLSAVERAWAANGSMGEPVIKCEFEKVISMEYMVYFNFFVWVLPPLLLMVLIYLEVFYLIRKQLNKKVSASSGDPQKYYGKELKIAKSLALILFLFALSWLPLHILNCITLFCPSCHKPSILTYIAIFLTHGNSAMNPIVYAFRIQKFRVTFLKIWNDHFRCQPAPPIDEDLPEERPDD
Nature of the data set: Competition radioligand binding, human A1R. The method in brief: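 Membranes from HEK293 cells expressing recombinant human A1R (DMEM, 10% FBS, 37 °C, 5% CO2), treated with adenosine deaminase 3 units/mL for 30 min at 37 °C. 20 μg protein per tube incubated 60 min at 25 °C in 50 mM Tris·HCl with 10 mM MgCl2, 0.5 nM [3H]8-cyclopentyl-1,3-dipropylxanthine and varied test compound. Nonspecific binding defined with 10 μM XAC. Bound ligand collected on GF/B filters and counted by scintillation. Ki by Cheng–Prusoff; mean ± SEM of 2–4 experiments in duplicate.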

In another data set the target is recombinant A2AR (human) (Homo sapiens, UniProt P29274). Nature of the data set: Competition radioligand binding, human A2AR. The settings on record: for inhibition at 1 µM: read-out: % inhib., A2A. The essentials: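 Human A2AR expressed in HEK293 cells; membranes treated with adenosine deaminase 3 units/mL for 30 min at 37 °C. […] Nonspecific binding with 10 μM XAC. Filtration on GF/B, scintillation counting. Ki by Cheng–Prusoff, mean ± SEM of 2–4 experiments in duplicate.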
Chain of recombinant A2AR (human) (P29274 whole entry): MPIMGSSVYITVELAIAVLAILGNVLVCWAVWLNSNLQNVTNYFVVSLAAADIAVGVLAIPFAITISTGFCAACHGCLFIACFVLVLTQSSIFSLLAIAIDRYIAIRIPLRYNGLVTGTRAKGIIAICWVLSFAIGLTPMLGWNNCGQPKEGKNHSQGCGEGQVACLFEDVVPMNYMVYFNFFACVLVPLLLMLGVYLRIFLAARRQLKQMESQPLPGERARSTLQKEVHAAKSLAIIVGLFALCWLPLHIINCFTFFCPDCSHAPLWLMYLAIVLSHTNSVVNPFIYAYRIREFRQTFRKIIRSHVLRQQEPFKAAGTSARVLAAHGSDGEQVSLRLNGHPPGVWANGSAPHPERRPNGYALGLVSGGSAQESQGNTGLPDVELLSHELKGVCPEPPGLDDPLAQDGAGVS

A further data set addresses T2, recombinant A2BR (human) (Homo sapiens, UniProt P29275).
T2 sequence (P29275 1-332): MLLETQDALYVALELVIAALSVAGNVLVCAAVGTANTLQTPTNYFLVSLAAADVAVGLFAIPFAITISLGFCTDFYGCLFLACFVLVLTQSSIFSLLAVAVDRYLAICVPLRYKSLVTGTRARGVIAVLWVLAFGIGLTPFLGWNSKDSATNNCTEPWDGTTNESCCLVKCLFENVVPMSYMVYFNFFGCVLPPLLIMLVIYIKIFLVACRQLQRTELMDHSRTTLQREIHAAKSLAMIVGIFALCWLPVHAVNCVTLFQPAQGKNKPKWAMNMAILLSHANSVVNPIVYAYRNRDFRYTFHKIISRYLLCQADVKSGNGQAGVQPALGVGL
In words: Competition radioligand binding, human A2BR. The essentials:
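Adenosine deaminase-treated membranes (3 units/mL, 30 min, 37 °C) of HEK293 cells carrying recombinant human A2BR. […] Nonspecific binding with 100 μM XAC. GF/B filtration, scintillation counting. Ki via Cheng–Prusoff, mean ± SEM of 2–4 experiments in duplicate.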

The next data set concerns the target T3, recombinant A3R (human) (Homo sapiens, UniProt P0DMS8).
T3 sequence (P0DMS8 1-318): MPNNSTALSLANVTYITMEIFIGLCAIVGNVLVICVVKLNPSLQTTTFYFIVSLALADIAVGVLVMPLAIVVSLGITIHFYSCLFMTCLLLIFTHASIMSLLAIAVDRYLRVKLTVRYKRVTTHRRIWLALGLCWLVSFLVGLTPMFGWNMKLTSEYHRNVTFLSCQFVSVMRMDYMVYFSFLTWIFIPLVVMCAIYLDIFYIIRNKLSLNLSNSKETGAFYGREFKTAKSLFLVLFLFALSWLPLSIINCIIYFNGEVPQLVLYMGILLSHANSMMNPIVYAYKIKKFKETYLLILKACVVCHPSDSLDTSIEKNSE
In words: Competition radioligand binding, human A3R. The settings on record: for inhibition at 1 µM: read-out: % inhib., A3.

For data set [2], the target named is T1, A1R. In words: cAMP accumulation assay. In kind it is cell-based. The conditions noted are these: for Emax: HEK293, read-out: A1 functional efficacy (Emax %). The method in brief: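 HEK293 cells expressing A1R seeded at 1,000 cells/well on poly-D-lysine and kept overnight at 37 °C. Preincubated 30 min at 37 °C with adenosine deaminase 3 units/ml, rolipram 10 μM and the A2B antagonist PSB603 1 μM. Agonist applied 20 min, then forskolin 10 μM for 15 min at 37 °C. Cells lysed in 0.3% Tween-20 and cAMP measured by AlphaScreen. Emax relative to a reference agonist set at 100%.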

The target in data set [3] is T4, A1R, rat brain membranes (forebrain) (Rattus norvegicus, UniProt P25099).
T4 sequence (P25099 1-326): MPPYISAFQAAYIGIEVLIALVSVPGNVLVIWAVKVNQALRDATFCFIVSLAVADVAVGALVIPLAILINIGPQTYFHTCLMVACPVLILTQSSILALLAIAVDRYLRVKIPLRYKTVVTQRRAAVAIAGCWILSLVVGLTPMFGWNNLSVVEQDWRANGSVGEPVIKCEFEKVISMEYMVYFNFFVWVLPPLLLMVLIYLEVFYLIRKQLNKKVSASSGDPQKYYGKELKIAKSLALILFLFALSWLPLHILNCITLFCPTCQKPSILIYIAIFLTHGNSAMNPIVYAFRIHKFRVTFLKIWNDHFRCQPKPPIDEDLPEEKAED
Nature of the data set: Competition radioligand binding, rat brain homogenates. The method in brief: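 Rat forebrain homogenate incubated 60 min at 25 °C in 50 mM Tris·HCl with 10 mM MgCl2, 0.5 nM [3H]8-cyclopentyl-1,3-dipropylxanthine and varied test compound. Nonspecific binding defined with 10 μM XAC. Separation by GF/B filtration with 3 ice-cold buffer washes, then scintillation counting. IC50 converted to Ki by Cheng–Prusoff; mean ± SEM of 2–4 experiments in duplicate.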

The target in data set [4] is A2AR, rat brain membranes (striatum) (Rattus norvegicus, UniProt P30543). In words: Competition radioligand binding, rat brain homogenates. The method in brief:
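Rat striatum homogenate incubated 60 min at 25 °C in 50 mM Tris·HCl/10 mM MgCl2 with 0.8 nM [3H]ZM241385 and varied test compound. Nonspecific binding defined with 10 μM XAC. GF/B filtration with 3 ice-cold washes, then scintillation counting. Ki from IC50 by Cheng–Prusoff; mean ± SEM of 2–4 experiments in duplicate.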

Data set [5] can be described thus: Small animal PET, brain uptake in rats. Format: in vivo, rat. The settings on record: 11C-labelled compound; for BBB permeability: rat pilot PET study; for standard uptake value (SUV), brain uptake: rat, whole brain, 10 min after intravenous administration. The essentials:
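Male Wistar rats (2–3 months, 318 ± 40 g) under 2–5% isoflurane, temperature held near 36.9 °C. After a 10 min transmission scan, 20.8–37.0 MBq 11C-labelled test compound in saline infused iv (tail vein or penile catheter, 600 μL/min). 90 min dynamic list-mode microPET, template coregistration, regional time-activity curves. Test–retest (n=3) 30 min later; blocking drugs given 10 min before the second injection.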

Chain of A2AR, rat brain membranes (striatum) (P30543 whole entry): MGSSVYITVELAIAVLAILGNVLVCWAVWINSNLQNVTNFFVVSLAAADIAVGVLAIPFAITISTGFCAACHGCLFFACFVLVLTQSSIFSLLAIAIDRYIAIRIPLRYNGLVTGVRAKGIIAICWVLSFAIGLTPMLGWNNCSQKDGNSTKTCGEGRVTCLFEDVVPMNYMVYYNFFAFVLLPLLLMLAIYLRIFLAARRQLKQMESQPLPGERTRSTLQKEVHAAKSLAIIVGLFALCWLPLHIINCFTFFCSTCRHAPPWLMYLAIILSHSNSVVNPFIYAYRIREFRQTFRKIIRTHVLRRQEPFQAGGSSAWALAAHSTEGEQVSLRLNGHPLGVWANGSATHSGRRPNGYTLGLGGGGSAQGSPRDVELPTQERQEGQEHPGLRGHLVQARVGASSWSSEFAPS

For orientation: Ki means a measure of affinity in units of concentration, obtained from inhibition or displacement. In general, Emax refers to the size of the effect at its maximum, as opposed to the concentration needed. As for `COc1ccc(-c2nc(SCc3cccc(C)n3)nc(N)c2C#N)cc1` [21a, 4-Amino-6-(4-methoxyphenyl)-2-(((6-methylpyridin-2-yl)methyl)thio)pyrimidine-5-carbonitrile], the Ki was 29 ± 0.1 nM at A1R [1] and 305 ± 108 nM at recombinant A2BR (human). Further, the inhibition at 1 µM on recombinant A2AR (human) is 32 ± 2%; on recombinant A3R (human), 44 ± 3%. For the same compound, the Emax on A1R [2] is -2 ± 3.5%.

With `COc1cccc(-c2nc(SCc3cccc(C)n3)nc(N)c2C#N)c1` [21b, 4-Amino-6-(3-methoxyphenyl)-2-(((6-methylpyridin-2-yl)methyl)thio)pyrimidine-5-carbonitrile], the affinity on A1R [1] corresponds to a Ki of 7.2 ± 2.4 nM. The inhibition at 1 µM on recombinant A2AR (human) came to 46 ± 1%; on recombinant A2BR (human) (read-out: % inhib., A2B) it was 35 ± 10%; at recombinant A3R (human), 42 ± 11%. In addition, the Emax at A1R [2] came out at 3.4 ± 1.9%.

Take `COc1ccc(-c2nc(SCc3ncc[nH]3)nc(N)c2C#N)cc1` [21c, 2-(((1H-Imidazol-2-yl)methyl)thio)-4-amino-6-(4-methoxyphenyl)pyrimidine-5-carbonitrile]: the Ki on A1R [1] worked out at 306 ± 17 nM; on recombinant A2BR (human), 237 ± 48 nM. The inhibition at 1 µM on recombinant A3R (human) was determined as 51 ± 5%. For the same compound, the Emax on A1R [2] worked out at 1.4 ± 3.1%.

Consider `COc1cccc(-c2nc(SCc3ncc[nH]3)nc(N)c2C#N)c1` [21d, 2-(((1H-Imidazol-2-yl)methyl)thio)-4-amino-6-(3-methoxyphenyl)pyrimidine-5-carbonitrile], for which the Ki stood at 48 ± 2.8 nM at A1R [1], 554 ± 273 nM on recombinant A2AR (human), 208 ± 27 nM on recombinant A2BR (human) and 703 ± 50 nM at recombinant A3R (human). Moreover, the Emax on A1R [2] came to 4.9 ± 3.3%.

Consider `Cc1cccc(CSc2nc(N)c(C#N)c(-c3cccc(O)c3)n2)n1` [21e, 4-Amino-6-(3-hydroxyphenyl)-2-(((6-methylpyridin-2-yl)methyl)thio)pyrimidine-5-carbonitrile], for which the Ki on A1R [1] came out at 18 ± 2.1 nM; on recombinant A2AR (human), 93 ± 63 nM; on recombinant A2BR (human), 126 ± 12 nM; on recombinant A3R (human), 79 ± 9.4 nM. In addition, at A1R [2], the Emax was 18 ± 3.3%.

`N#Cc1c(N)nc(SCc2ncc[nH]2)nc1-c1cccc(O)c1` [21f, 2-(((1H-Imidazol-2-yl)methyl)thio)-4-amino-6-(3-hydroxyphenyl)pyrimidine-5-carbonitrile]: the Ki was found to be 110 ± 31 nM on A1R [1], 96 ± 13.3 nM on recombinant A2AR (human), 38 ± 7.3 nM on recombinant A2BR (human) and 112 ± 14 nM on recombinant A3R (human). For the same compound, the Emax on A1R [2] amounted to 41 ± 6.1%.

Take `COc1ccc(-c2c(C#N)c(N)nc(SCc3cccc(C)n3)c2C#N)cc1` [22a, 2-Amino-4-(4-methoxyphenyl)-6-(((6-methylpyridin-2-yl)methyl)thio)pyridine-3,5-dicarbonitrile]: the Ki at A1R [1] came out at 2.9 ± 0.7 nM; at recombinant A2AR (human) it was 35 ± 19 nM; on recombinant A2BR (human) it was 30 ± 2.5 nM; on recombinant A3R (human), 701 ± 244 nM. The Emax on A1R [2] is -0.06 ± 3.3%.

As a reminder, the EC50 is the concentration giving half of the maximal effect. The low end stands for an effect from little substance, the high end for a need for much substance. Take `COc1cccc(-c2c(C#N)c(N)nc(SCc3cccc(C)n3)c2C#N)c1` [22b, 2-Amino-4-(3-methoxyphenyl)-6-(((6-methylpyridin-2-yl)methyl)thio)pyridine-3,5-dicarbonitrile]: the inhibitory constant (Ki) is 0.49 ± 0.06 nM at A1R [1]; 71 ± 25 nM at recombinant A2AR (human); 75 ± 30 nM at recombinant A2BR (human); 0.21 nM in data set [3]; 52 nM in data set [4]. Moreover, the inhibition at 1 µM on recombinant A3R (human) worked out at 42 ± 11%. Moreover, the EC50 at A1R [2] turned out to be 1 nM. Moreover, at A1R [2], the Emax was determined as 16 ± 2.3%.

On to `Cc1cccc(CSc2nc(N)c(C#N)c(-c3cccc(O)c3)c2C#N)n1` [22e, 2-Amino-4-(3-hydroxyphenyl)-6-(((6-methylpyridin-2-yl)methyl)thio)pyridine-3,5-dicarbonitrile], for which the Ki on A1R [1] was 3.5 ± 1.3 nM; on recombinant A2AR (human), 15 ± 3.1 nM; on recombinant A2BR (human) it was 24 ± 16 nM; at recombinant A3R (human) it was 74 ± 3.4 nM. In addition, the Emax at A1R [2] stood at 109 ± 7.8%.

`CC(=O)Nc1ccc(-c2c(C#N)c(N)nc(SCc3cccc(C)n3)c2C#N)cc1` [22g, N-(4-(2-Amino-3,5-dicyano-6-(((6-methylpyridin-2-yl)methyl)thio)pyridin-4-yl)phenyl)acetamide]: the Ki on A1R [1] was 53 ± 18 nM; on recombinant A2AR (human) it was 2.8 ± 0.1 nM; at recombinant A2BR (human) it was 1.2 ± 0.2 nM; at recombinant A3R (human), 22 ± 6.7 nM. Besides, the Emax at A1R [2] turned out to be 122 ± 5.2%.

In the case of `CSc1nc(N)c(C#N)c(-c2ccc(NC(C)=O)cc2)c1C#N` [compound 12, N-(4-(2-Amino-3,5-dicyano-6-(methylthio)pyridin-4-yl)phenyl)acetamide], the BBB permeability entry in data set [5] was “poor BBB permeability”.

Consider `CSc1nc(N)c(C#N)c(-c2ccc(NC(C)=O)cc2)n1` [compound 13, N-(4-(6-Amino-5-cyano-2-(methylthio)pyrimidin-4-yl)phenyl)acetamide], for which, in data set [5], the BBB permeability result is on record as “poor BBB permeability”.

`COc1ccc(-c2c(C#N)c(N)nc(SC)c2C#N)cc1` [compound 14, 2-Amino-4-(4-methoxyphenyl)-6-(methylthio)pyridine-3,5-dicarbonitrile]: in data set [5], the “standard uptake value (SUV), brain uptake” value is recorded as ~ 3 g/mL.

In the case of `COc1ccc(-c2nc(SC)nc(N)c2C#N)cc1` [compound 15, 4-Amino-6-(4-methoxyphenyl)-2-(methylthio)pyrimidine-5-carbonitrile], in data set [5], the “standard uptake value (SUV), brain uptake” value is recorded as ~ 3 g/mL.

The values are drawn from PMC8327296 (Journal of medicinal chemistry, 2018).
